Reference: ChEMBL document CHEMBL1156595, “Studies on the antifungal properties of N-thiolated beta-lactams” (2008)

Experiments:
Format in all cases: functional
Candida albicans = assay: Antifungal activity against Candida albicans ATCC 2091 assessed as growth inhibition zone at 50 ug after 24 hrs by Kirby-Bauer agar diffusion assay; details: ATCC 2091, 24 h, read-out: IZ
In short: (§1)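 Disk diffusion on yeast nitrogen base agar, swabbed with a McFarland 0.5 suspension in saline. 6 mm cellulose disks carried 10 µL of a 5 mg/mL CH2Cl2 stock (50 ug per disk), air-dried, three disks per plate. Plates were sealed and incubated 24 h at 37°C. Cleared inhibition zones were measured and averaged over triplicates.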

Candida tropicalis = assay: Antifungal activity against Candida tropicalis clinical isolate assessed as growth inhibition zone at 50 ug after 24 hrs by Kirby-Bauer agar diffusion assay; details: read-out: IZ; in short: as §1
Nakaseomyces glabratus = assay: Antifungal activity against Candida glabrata ATCC 15126 assessed as growth inhibition zone at 50 ug after 24 hrs by Kirby-Bauer agar diffusion assay; details: ATCC 15126, 24 h, read-out: IZ; in short: as §1
Kluyveromyces marxianus = assay: Antifungal activity against Candida kefyr ATCC 20409 assessed as growth inhibition zone at 50 ug after 24 hrs by Kirby-Bauer agar diffusion assay; details: ATCC 20409, 24 h, read-out: IZ; in short: as §1
Pichia kudriavzevii = assay: Antifungal activity against Candida krusei ATCC 14243 assessed as growth inhibition zone at 50 ug after 24hrs by Kirby-Bauer agar diffusion assay; details: ATCC 14243, 24 h, read-out: IZ; in short: as §1
Clavispora lusitaniae = assay: Antifungal activity against Candida lusitaniae ATCC 34449 assessed as growth inhibition zone at 50 ug after 24 by Kirby-Bauer agar diffusion assay; details: read-out: IZ; in short: as §1
Candida parapsilosis = assay: Antifungal activity against Candida parapsilosis ATCC 22019 assessed as growth inhibition zone at 50 ug after 24 hrs by Kirby-Bauer agar diffusion assay; details: Lodderomyces parapsilosis, ATCC 22019, 24 h; read-out: IZ; in short: as §1
Cyberlindnera jadinii = assay: Antifungal activity against Candida utilis ATCC 29950 assessed as growth inhibition zone at 50 ug after 24 by Kirby-Bauer agar diffusion assay; details: Williopsis jadinii, read-out: IZ; in short: as §1

Row | SMILES | zone of inhibition at 50 µg/disc (Candida albicans) [mm] | zone of inhibition at 50 µg/disc (Candida tropicalis) [mm] | zone of inhibition at 50 µg/disc (Nakaseomyces glabratus) [mm] | zone of inhibition at 50 µg/disc (Kluyveromyces marxianus) [mm] | zone of inhibition at 50 µg/disc (Pichia kudriavzevii) [mm] | zone of inhibition at 50 µg/disc (Clavispora lusitaniae) [mm] | zone of inhibition at 50 µg/disc (Candida parapsilosis) [mm] | zone of inhibition at 50 µg/disc (Cyberlindnera jadinii) [mm]
1 | CO[C@H]1C(=O)N(SC)[C@H]1c1ccc(Cl)cc1 | 0 | 0 | 0 | 10 | 0 | 14 | 0 | 0
2 | CSN1C(=O)[C@H](OC(C)=O)[C@@H]1/C=C/c1ccccc1 | 0 | 0 | 14 | 12 | 0 | 0 | 0 | 13
3 | CO[C@H]1C(=O)N(SC)[C@H]1c1ccccc1Br | 25 | 21 | 17 | 13 | 0 | 19 | 40 | 25
4 | CO[C@H]1C(=O)N(SC)[C@H]1c1cc(F)c(F)c(F)c1 | 25 | 19 | 18 | 17 | 0 | 25 | 34 | 29
5 | CSN1C(=O)[C@@H](OC(C)=O)[C@H]1c1ccccc1 | 14 | 11 | 0 | 0 | 0 | 10 | 0 | 16
6 | CO[C@H]1C(=O)N(SC)[C@H]1c1cc(F)c(F)cc1F | 25 | 20 | 14 | 16 | 0 | 14 | 22 | 14
7 | CCC(C)SN1C(=O)[C@H](OC)[C@@H]1c1ccccc1Cl (stereo partly specified) | 16 | 13 | 0 | 0 | 0 | 0 | 0 | 0
8 | CO[C@H]1C(=O)N(SC)[C@H]1c1ccc(F)cc1 | 16 | 0 | 0 | – | 0 | 0 | 21 | –
9 | CSN1C(=O)[C@H](OC(C)=O)[C@@H]1c1ccccc1 | 14 | 15 | 0 | 9 | 0 | 15 | 0 | 16
10 | CO[C@H]1C(=O)N(SC)[C@H]1c1cc(F)cc(F)c1F | 18 | 24 | 11 | 15 | 0 | 17 | 22 | 16
11 | CO[C@H]1C(=O)N(SC)[C@H]1c1ccc(Cl)cc1Cl | 27 | 23 | 32 | 28 | 0 | 22 | 31 | 21
12 | CO[C@H]1C(=O)N(SC)[C@H]1c1ccccc1I | 16 | 15 | 20 | 15 | 0 | 17 | 22 | 15
13 | CO[C@H]1C(=O)N(SC)[C@H]1c1ccc(I)cc1 | 16 | 12 | 22 | 19 | 0 | 20 | 25 | 20
14 | CO[C@H]1C(=O)N(SC)[C@H]1c1cc(Cl)cc(Cl)c1Cl | 23 | 22 | 31 | 30 | 0 | 23 | 26 | 19
15 | CO[C@H]1C(=O)N(SC)[C@H]1/C=C/c1ccccc1 | 27 | 14 | 16 | 14 | 0 | 14 | 13 | 19
16 | CO[C@H]1C(=O)N(SC)[C@H]1c1cccc(F)c1 | 14 | 0 | 0 | 13 | 0 | 0 | 22 | 16
17 | CO[C@H]1C(=O)N(SC)[C@H]1c1ccccc1F | 15 | 0 | 0 | 15 | 0 | 0 | 19 | 14
18 | CO[C@H]1C(=O)N(SC)[C@H]1c1cccc(Br)c1 | 20 | 18 | 17 | 14 | 0 | 15 | 18 | 14
19 | CO[C@H]1C(=O)N(SC)[C@H]1c1ccc(Br)cc1 | 25 | 20 | 19 | 17 | 0 | 17 | 23 | 17
20 | CSN1C(=O)[C@H](Oc2ccccc2)[C@@H]1/C=C/c1ccccc1 | 0 | 0 | 9 | 0 | 0 | 0 | 0 | 0
21 | CSN1C(=O)[C@H](OC(C)=O)[C@@H]1CCc1ccccc1 | 0 | 0 | 15 | 13 | 0 | 0 | 0 | 0
